Screening data as filed in PubChem.
CDK5 inh = inhibitors of human CDK5/p35 kinase. Q00535+Q15078. Recombinant CDK5/p35, ADP-Glo luminescence, 60 min. inhibition, % at 10 µM. actives 0.01% (n = 330,000);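 active = highest replicate inhibition of at least 50% and at least 75% of replicates reaching 50%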;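 also: plate controls were DMSO neutral control for no effect and GW8510 at 10 µM for full effect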
Target sequence (Q00535 whole entry, looked up): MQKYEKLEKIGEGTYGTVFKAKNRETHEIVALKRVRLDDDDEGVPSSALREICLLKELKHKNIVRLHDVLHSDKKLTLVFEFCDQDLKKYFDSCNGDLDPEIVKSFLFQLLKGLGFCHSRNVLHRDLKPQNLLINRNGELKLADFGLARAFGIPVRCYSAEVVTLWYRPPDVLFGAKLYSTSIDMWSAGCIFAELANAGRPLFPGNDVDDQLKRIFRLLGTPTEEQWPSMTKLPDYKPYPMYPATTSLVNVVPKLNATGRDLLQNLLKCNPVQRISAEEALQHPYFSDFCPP
Target sequence (Q15078 whole entry, looked up): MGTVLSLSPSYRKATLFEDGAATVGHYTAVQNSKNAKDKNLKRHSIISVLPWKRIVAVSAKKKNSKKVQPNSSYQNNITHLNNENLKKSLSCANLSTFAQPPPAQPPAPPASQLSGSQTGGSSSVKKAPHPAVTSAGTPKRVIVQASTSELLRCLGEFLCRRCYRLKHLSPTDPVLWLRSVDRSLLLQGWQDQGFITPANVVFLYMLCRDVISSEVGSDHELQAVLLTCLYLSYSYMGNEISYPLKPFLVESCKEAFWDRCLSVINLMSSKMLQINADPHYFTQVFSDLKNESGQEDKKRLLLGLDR
PKA-R1A act = activates the PKA-R1A holoenzyme complex; P00514+P68181; PKA-R1A dissociation, Cy5-IP20 fluorescence polarization; scaled: DMSO 0%, 113 µM cGMP 100%; activation, % at 11.4 µM; actives 0.083% (n = 340,000);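 active = percent activation above the mean of all tested compounds plus 3 SD, cut at about 19% in these data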;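 also: higher means more PKAc released from R1A so a rise in polarization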
PKA-R2B act = activates the human PKA-R2B holoenzyme complex. PKA-R2B holoenzyme dissociation, Cy5-IP20 fluorescence polarization; R2B truncated from residue 108, S112A mutant; 0% DMSO only, 100% 113 µM cGMP. activation, % at 11.4 µM. actives 0.079% (n = 340,000);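 active = activation above a cutoff set at the mean over all compounds plus 3 SD, cut at about 18% in these data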;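 also: higher means more holoenzyme dissociation and a rise in polarization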
dFosB act-1 = activators of mouse delta FosB homodimer; P13346; purified delta FosB, TAMRA-CDK5 oligo fluorescence polarization; percent of positive-control signal above neutral wells; activation, % at 25 µM; actives 0.99% (n = 340,000);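 active = mean activation above about 17%, with every replicate also reaching it, limit read from the data, passing the limit was not always enough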
SR-BI uptake up = enhances SR-BI lipid uptake from DiI-HDL; CHO ldlA[mSR-BI] cells, DiI-HDL uptake fluorescence, 3 h; 100 = double the neutral-control signal; activation, % at 12.5 µM; AID 504775; actives 0.096% (n = 320,000);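 active = mean replicate activation of at least 60% and every replicate at or above 60%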;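 also: 0% = median plate neutral-control signal and 100% = twice that signal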
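Test system: SR-BI-overexpressing, LDLR-lacking CHO cells; Also added: labelled HDL, 10 µg/mL; Measured by: bottom-read cell fluorescence after medium removal, ex 550/em 595 nm; Timing: 3 h uptake period with compound, 37 °C; Buffer or medium: F12, 0.5% BSA, 25 mM HEPES; Doses: single compound concentration, delivered by pin transfer.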
SR-BI HDL uptake = inhibitors of mouse SR-BI mediated HDL lipid uptake. Q61009. ldlA[mSR-BI] CHO cells, DiI-HDL uptake fluorescence, 3 h. inhibition, % at 12.5 µM. actives 0.96% (n = 320,000). AID 488896;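 active = mean replicate inhibition of at least 70% and a set share of replicates each scoring 70 or more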;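 also: 0% = median of neutral control wells and 100% = median of positive control wells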
dFosB act-2 = enhances mouse delta FosB homodimer binding to DNA | purified delta FosB, TAMRA-CDK5 oligo fluorescence polarization; normalised: neutral wells 0, positive control 100 | activation, % at 24.9 µM | AID 588690 | 2,400 tested, under 10 active | shares compounds with dFosB act-1;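 active = highest replicate activation at or above 34% and every replicate reaching that threshold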;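 also: higher polarization means more probe DNA bound by delta FosB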
The depositor's hits bear a star; nt = no result shown. Most compounds without a hit are left out; they make up all but 2.1% or so of the library.

SMILES	CDK5 inh	PKA-R1A act	PKA-R2B act	dFosB act-1	SR-BI uptake up	SR-BI HDL uptake	dFosB act-2
Cc1ccc(NC(=S)NC(=O)CC2CC(C)(C)OC2=O)cc1 (configuration not stated)	0.3	0.4	6.3	-6.8	30.6	-30.6	nt
O=C(NC1CCCCCC1)C1CCN(S(=O)(=O)c2c(Cl)cccc2Cl)CC1	1.6	2.5	4.2	-12.1	-11.0	11.0	nt
CCOc1ccc(NC(=O)CN(C)C(=O)c2ccc(OCC(=O)N3CCOCC3)c(OC)c2)cc1OCC	-2.4	-0.2	-14.8	-5.3	-20.9	20.9	nt
O=C(Cn1ncn2c(cc3ccccc32)c1=O)NCCCc1ccccc1	-2.6	5.6	-9.5	47.5*	35.3	-35.3	0.5
Cc1ccc(NC(=O)Cn2nnc(C(=O)NCc3cccs3)c2N)cc1Cl	0.1	-8.4	-2.6	12.0	12.3	-12.3	nt
COc1ccc(-c2cc(C)no2)cc1S(=O)(=O)N1CCOc2ccc(C)cc21	1.7	-2.0	-13.2	44.1*	2.1	-2.1	-5.8
Nc1c(C(=O)NCc2ccc3c(c2)OCO3)nnn1CC(=O)Nc1ccc(Br)cc1	0.9	-10.2	-2.4	50.9*	-10.6	10.6	4.9
COc1ccc(-n2c(-c3ccc(Cl)cc3)c[nH]c2=S)cc1	5.9	-9.2	-4.0	8.4	6.0	-6.0	nt
CCOc1ccc(NC(=O)c2ccc3c(c2)N(Cc2ccc(F)cc2)C(=O)CS3=O)cc1 (configuration not stated)	0.6	-13.6	-2.7	-5.7	-17.1	17.1	nt
O=C1CCN(c2ccc([N+](=O)[O-])cc2F)CC1	0.3	-12.2	0.5	-0.3	-5.4	5.4	nt
COCCn1c(=NC(=O)CSCC(=O)N2CCOCC2)sc2cc(C)ccc21	-3.4	-1.3	3.1	-1.1	nt	-9.7	nt
N#CNC(=Nc1cccc(Cl)c1)Oc1ccccc1	-1.7	16.9	15.9	-3.4	12.8	-12.8	nt
CCc1ccccc1NC(=O)CCc1nc(-c2ccc(C)cc2)no1	-2.9	-3.3	6.4	20.5*	14.8	-14.8	7.6
C=CCn1c(O)c(N=Nc2ccccc2O)c2ccccc21	-4.5	-16.7	-1.6	3.5	-37.7	37.7	nt
O=C(COc1ccc(Br)cc1)Nc1ccccc1C(=O)NC1CC1	0.8	-8.4	-7.2	28.8*	-29.0	29.0	4.7
O=S(=O)(c1ccccc1)N1N=C(c2ccc(Cl)cc2)CC1c1ccco1 (configuration not stated)	1.1	-0.7	2.5	-13.4	15.3	-15.3	nt
Cc1ccc2nc(-c3ccc(NC(=O)COC(=O)c4ccc(Br)o4)cc3)sc2c1	1.4	3.0	-4.3	35.3*	-19.0	19.0	2.2
CC(=O)c1sc(NC(=O)c2oc3ccc(F)cc3c2C)nc1C	-0.2	3.9	1.1	59.2*	-25.8	25.8	-8.2
CC(=O)Nc1ccc(NC(=O)C2CCCN(S(=O)(=O)c3ccc(-n4cnnn4)cc3)C2)cc1 (configuration not stated)	1.1	-1.4	-5.4	23.0*	16.1	-16.1	0.0
CC(OC(=O)Cc1ccccc1[N+](=O)[O-])C(=O)NC(=O)NC1CCCCC1 (configuration not stated)	-0.1	-13.0	-2.1	-13.0	8.9	-8.9	nt
O=C(Nc1ccc(F)cc1)Nc1nnc(Cc2ccccc2F)s1	-1.7	5.0	13.1	20.9*	-12.5	12.5	-0.7
CCOc1ccc(C(=O)N/N=C/c2cc([N+](=O)[O-])cs2)cc1	3.1	-9.8	-5.2	21.2*	-31.1	31.1	-7.5
O=C(COc1ccc(Cl)cc1Cl)Nc1c(-c2cccs2)nc2ccccn12	-1.8	-17.7	-5.8	118.7*	9.5	-9.5	1.6
NC(N)=NS(=O)(=O)c1ccc(N/C=C/C(=O)c2ccc(Cl)c(Cl)c2)cc1	0.0	-3.7	0.8	45.5*	7.3	-7.3	3.6
CC(C)CN(C(=O)COC(=O)CN1C(=O)c2ccccc2C1=O)c1c(N)n(Cc2ccccc2)c(=O)[nH]c1=O	-0.9	6.6	7.6	-16.9	-2.6	2.6	nt
